Laboratory results from ChEMBL document CHEMBL3046036, “Bioactivity of the fungal metabolite (8R,16R)-(-)-pyrenophorin on graminaceous plants” (J Agric Food Chem, 2005).

Tests used:
Settings in all cases: in vivo
Avena sterilis = experiment: Effect on chlorophyll content in Avena sterilis assessed as chlorophyll dissipation rate at 20 degC in the dark at 320 uM relative to control
Triticum aestivum = experiment: Effect on chlorophyll content in Triticum aestivum (wheat) assessed as chlorophyll dissipation rate at 20 degC in the dark at 320 uM relative to control
Hordeum vulgare = experiment: Effect on chlorophyll content in Hordeum vulgare (barley) assessed as chlorophyll dissipation rate at 20 degC and 12 hr photoperiod at 320 uM relative to control; type: ADME, organism-based
Method in brief: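 Leaf sections were treated with 320 µM metabolite and incubated in the dark at 20 °C, with 16 tubes per treatment. Every 12 h, segments from one tube were split into four tubes and extracted in DMSO at 65 °C for 30 min. Extracts were read at A665, tissue was dried at 105 °C and weighed, and chlorophyll was expressed as A665 per g dry weight.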

Avena fatua = experiment: Effect on chlorophyll content in Avena fatua assessed as chlorophyll dissipation rate at 20 degC in the dark at 320 uM relative to control
Avena sativa = experiment: Effect on chlorophyll content in Avena sativa assessed as chlorophyll dissipation rate at 20 degC in the dark at 320 uM relative to control

Measured: Activity

C[C@@H]1CC[C@H](O)/C=C/C(=O)O[C@H](C)CC[C@H](O)/C=C/C(=O)O1 [(5S,8R,13S,16R)-(-)-PYRENOPHOROL]
Non-toxic: all assays above
